ADAM17 inh: inhibits human ADAM17; recombinant ADAM17, EDANS/DABCYL FRET peptide cleavage; 0.83% of 370,000 active; inhibition, % at 6.95 µM;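 active = inhibition above the mean of compounds lying between control limits plus 3 SD, set per campaign, cut at about 8.5% in these data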
PLC-beta3 inh: PLC-beta3 (human) inhibition, primary screen; Q01970; 0.18% of 370,000 active; inhibition, % at 12.2 µM; Purified PLC-beta3, fluorogenic substrate, fluorescence; in the data active = inhibition above about 11%
Tn7 DDE FP: DD(E)-Tn7 binding inhibition, primary FP screen; P02675; FP displacement of FITC-Tn7 peptide from fibrin DD(E); 0% = median of compound wells per plate; inhibition, % at 8.3 µM; 0.13% of 370,000 active; AID 720508;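 active = inhibition above the mean of compounds falling within the control limits plus 3 SD of them, cut at about 14% in these data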
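Assay system: Human clot-derived fibrin DD(E) complex | Buffer or medium: Tris/NaCl/CaCl2 buffer, pH 7.8 | Repeats: One replicate per compound | Benchmarks: Aha-Tn7 high control | Measure: % inhibition scaled between sample-field median and high-control FP | Schedule: 10 min plus 3 h, room temperature | Signal: Fluorescence polarization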
Tn6 DDE FP: inhibitors of Tn6 peptide binding to human fibrin DD(E); P02675; Fibrin DD(E) TRITC-Tn6 fluorescence polarization displacement; inhibition, % at 8.3 µM; 0.21% of 370,000 active;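 active = inhibition above a per-campaign cutoff: mean of compounds within control limits plus 3 SD, cut at about 15% in these data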
ADAM10 inh: inhibits human ADAM10; recombinant ADAM10, EDANS/DABCYL FRET peptide cleavage, 3 h; inhibition, % at 7 µM; 0.62% of 370,000 active;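 active = inhibition above a per-campaign cutoff equal to the mean of compounds falling between control-based bounds plus 3 SD, cut at about 20% in these data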
PLCg1 inh: inhibitors of human phospholipase C gamma1; AID 720700; 0.84% of 370,000 active; P19174; purified PLC-gamma1, fluorogenic substrate, fluorescence; inhibition, % at 12.2 µM
PLCgamma1 ctr: counter-screen for PLC-beta3 inhibitors: inhibitors of human PLC-gamma1. 3.1% of 3,300 active. AID 743258. purified PLC-gamma1, fluorogenic substrate, fluorescence. inhibition, % at 12.3 µM. shares compounds with PLCg1 inh
PLCbeta3 conf: human PLC-beta3 inhibition, confirmation | shares compounds with PLCg1 inh | purified PLC-beta3, fluorogenic substrate fluorescence | inhibition, % at 12.3 µM | 1% of 3,300 active; in the data active = inhibition above about 11%
Numbers stand for hits; – = inactive; · = no result shown. Most compounds without a hit are left out; they make up all but 2.3% or so of the library. Rule as the data show it, unless noted: active = inhibition above about 9.5%; inactive = the rest.

SMILES | ADAM17 inh | PLC-beta3 inh | Tn7 DDE FP | Tn6 DDE FP | ADAM10 inh | PLCg1 inh | PLCgamma1 ctr | PLCbeta3 conf
OC(COc1c(Cl)cc(Cl)cc1Cl)CN1CCCCC1 (centres undefined) | – | – | – | – | – | 15 | – | –
CC1CCC2(CC1)CCC2NCc1ccc(Br)cc1 (centres undefined) | – | – | – | – | – | – | · | ·
CC(c1nccs1)N(C)C(=O)CCc1nnc(CCc2ccccc2)o1 (centres undefined) | – | – | – | – | – | 11.9 | – | –
O=C(C1CCC1)N1CCc2cc(S(=O)(=O)N3CCCC3)ccc21 | – | – | – | – | – | – | · | ·
COc1cccc(N2CCN(C(=O)c3ccc(N4C(=O)NC5CC4(C)Oc4ccccc45)cc3)CC2)c1 (centres undefined) | – | – | – | – | – | – | · | ·
COC(=O)c1c(-c2c(Cl)cccc2Cl)noc1C(=O)NNC(=O)N(C)C | – | – | – | – | – | 9.8 | – | –
CCN(CC)S(=O)(=O)c1ccc2c(c1)c(=O)c(C(=O)NCc1cccs1)cn2C | – | – | – | – | – | 9.6 | – | –
C=CCN=C1NC(c2ccc(Cl)cc2)C(C(=O)OC)=C(C)N1Cc1cccc(C(F)(F)F)c1 (centres undefined) | – | – | – | – | – | – | · | ·
OCC1(Cc2ccc(F)cc2F)CCCN(CCCc2ccccc2)C1 (centres undefined) | – | – | – | – | – | – | · | ·
CCN(CC)S(=O)(=O)c1ccc2c(c1)c(=O)c(C(=O)NCCCN(C)c1ccccc1)cn2C | – | – | – | – | – | – | · | ·
CCOC(=O)[C@H](Cc1ccccc1)NC(=O)[C@H]1C[C@@]2(N3CCCCC3)c3ccccc3N(C(=O)OC(C)(C)C)[C@H]2N1C(=O)OC(C)(C)C | – | – | – | – | – | – | · | ·
COc1ccc(Oc2c(-c3ccc(O)cc3O)n[nH]c2C)cc1 | – | – | – | – | – | – | · | ·
COC(=O)c1c(NC(C)=O)sc2c1CCCC2 | – | – | – | – | – | – | · | ·
CCn1cc(Br)c(C(=O)NCc2ccco2)n1 | – | – | – | – | – | 10 | – | –
COc1ccc(NC(=O)c2cc3c(C)nn(-c4ccccc4)c3s2)cc1 | – | – | – | – | – | – | · | ·
CCCC1CCC2(CC1)CCC2OC(=S)Nc1ccccc1 (centres undefined) | – | – | – | – | – | – | · | ·
Cc1ccccc1C(=O)N1CCC(C(=O)N2CCN(Cc3ccc4c(c3)OCO4)CC2)CC1 | – | – | – | – | – | 12 | – | –
COC(=O)NC(NC(=S)Nc1ccc([N+](=O)[O-])cc1)C(Cl)(Cl)Cl (centres undefined) | – | 11.5 | – | – | – | – | – | –
CCOC(=O)c1c(C)[nH]c(C)c1S(=O)(=O)N(C)Cc1ccco1 | – | – | – | – | – | 11 | – | –
C=C(C)[C@@H]1CC[C@]2(C(=O)O)CC[C@]3(C)C(CCC4[C@@]5(C)CC[C@H](O)C(C)(C)C5CC[C@]43C)C12 (some centres undefined) | – | – | – | – | – | 9.5 | – | –
CCOC(=O)[C@@H](C)N1[C@@H](C)[C@H](c2ccccc2)Oc2ccc(Cl)cc2S1(=O)=O | – | – | – | – | – | – | · | ·
C[C@@H]1CCC(=O)N(CC[C@H](Oc2ccccc2)c2ccccc2)CC1 | – | – | – | – | – | 12.9 | – | –
S=C(NCc1ccco1)Nc1cc(-c2ccccc2)[nH]n1 | – | – | – | – | – | 9.6 | – | –
CCCCCCCCCCOC(=O)Cn1c(COc2ccccc2)[n+](C)c2ccccc21 | – | – | – | – | – | 9.5 | – | –
COC(=O)c1cn(C)c2ccc(S(=O)(=O)N3CCCCC3)cc2c1=O | – | – | – | – | – | 12 | – | –
CCCCNc1c(-c2cccc(-c3cc(C(C)=O)cs3)c2)nc2ccc(C)cn12 | – | – | – | – | – | 9.7 | – | –
CN(C(=O)COc1cccc(C#N)c1)C1CCS(=O)(=O)C1 (centres undefined) | – | – | – | – | – | 11 | – | –

Assay outcomes: PubChem, The Scripps Research Institute Molecular Screening Center
